ChEMBL document CHEMBL3797160, “Discovery of novel diaryl urea derivatives bearing a triazole moiety as potential antitumor agents” (Eur J Med Chem, 2016)

What was measured:
HT-29 [1] = assay: Antiproliferative activity against human HT-29 cells after 72 hrs by MTT assay; type: functional, cell-based; conditions: HT-29, 72 h
Outline: (§1)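 MTT assay. Cells grown in MEM with 10% FBS. About 4 × 10³ cells per well were plated and left 24 h at 37 °C in 5% CO₂. Compounds were then added for a further 72 h. MTT was added to a final 5 µg/mL for 4 h at 37 °C. Formazan was dissolved in DMSO and read at 492 nm against a 630 nm reference. Each line was tested three times, and IC50 is the average of at least three determinations.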

[2] = Antiproliferative activity against human H460 cells after 72 hrs by MTT assay; type: functional, cell-based; conditions: NCI-H460, 72 h; outline: as §1
[3] = Cytotoxicity against human WI38 cells after 72 hrs by MTT assay; type: cell-based; conditions: WI-38, 72 h; outline: as §1
MDA-MB-231 = assay: Antiproliferative activity against human MDA-MB-231 cells after 72 hrs by MTT assay; type: functional, cell-based; conditions: MDA-MB-231, 72 h; outline: as §1
[4] = target: Vascular endothelial growth factor receptor 2 (Homo sapiens) (UniProt P35968); conditions: at 10 µM;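 also: kinase activity read out by mobility shift assay after 1 h of incubation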
Vascular endothelial growth factor receptor 2 (Homo sapiens), sequence (P35968 whole entry): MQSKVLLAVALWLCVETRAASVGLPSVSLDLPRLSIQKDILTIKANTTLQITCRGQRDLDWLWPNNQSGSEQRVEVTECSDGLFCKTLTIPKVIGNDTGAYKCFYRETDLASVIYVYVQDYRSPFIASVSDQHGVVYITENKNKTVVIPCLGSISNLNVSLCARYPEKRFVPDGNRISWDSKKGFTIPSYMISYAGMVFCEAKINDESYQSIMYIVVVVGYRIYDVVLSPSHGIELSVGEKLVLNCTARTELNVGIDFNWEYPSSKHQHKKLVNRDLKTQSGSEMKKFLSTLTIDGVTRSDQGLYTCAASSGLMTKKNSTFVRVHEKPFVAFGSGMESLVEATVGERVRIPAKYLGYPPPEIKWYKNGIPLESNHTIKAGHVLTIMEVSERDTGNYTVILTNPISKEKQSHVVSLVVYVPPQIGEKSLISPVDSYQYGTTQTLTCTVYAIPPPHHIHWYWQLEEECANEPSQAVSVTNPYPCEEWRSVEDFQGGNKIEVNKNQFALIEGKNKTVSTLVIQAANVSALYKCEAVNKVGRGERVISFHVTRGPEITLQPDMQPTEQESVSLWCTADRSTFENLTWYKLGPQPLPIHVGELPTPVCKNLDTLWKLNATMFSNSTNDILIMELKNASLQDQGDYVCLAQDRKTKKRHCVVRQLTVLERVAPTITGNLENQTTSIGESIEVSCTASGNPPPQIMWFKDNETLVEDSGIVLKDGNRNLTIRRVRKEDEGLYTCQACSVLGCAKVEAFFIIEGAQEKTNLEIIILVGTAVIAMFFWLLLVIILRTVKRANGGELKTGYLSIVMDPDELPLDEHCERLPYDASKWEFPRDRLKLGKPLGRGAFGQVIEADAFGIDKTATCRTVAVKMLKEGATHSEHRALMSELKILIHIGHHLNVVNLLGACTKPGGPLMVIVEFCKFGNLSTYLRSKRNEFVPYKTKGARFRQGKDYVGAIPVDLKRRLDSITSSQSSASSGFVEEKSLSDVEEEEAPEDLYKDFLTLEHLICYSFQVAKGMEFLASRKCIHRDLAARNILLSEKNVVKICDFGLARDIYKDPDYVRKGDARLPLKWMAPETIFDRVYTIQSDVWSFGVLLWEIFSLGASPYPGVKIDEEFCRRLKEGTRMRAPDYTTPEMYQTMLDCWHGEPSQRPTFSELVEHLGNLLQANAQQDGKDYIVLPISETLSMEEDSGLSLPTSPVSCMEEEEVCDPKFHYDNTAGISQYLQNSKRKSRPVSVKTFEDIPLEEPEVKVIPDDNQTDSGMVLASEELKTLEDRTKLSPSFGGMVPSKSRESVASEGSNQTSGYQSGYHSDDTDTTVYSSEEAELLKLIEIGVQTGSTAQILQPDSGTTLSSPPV

[5] = target: Proto-oncogene tyrosine-protein kinase receptor Ret (Homo sapiens) (UniProt P07949); assay: Inhibition of RET (unknown origin) at 10 uM after 1 hr by mobility shift assay
Proto-oncogene tyrosine-protein kinase receptor Ret (Homo sapiens), sequence (P07949 whole entry): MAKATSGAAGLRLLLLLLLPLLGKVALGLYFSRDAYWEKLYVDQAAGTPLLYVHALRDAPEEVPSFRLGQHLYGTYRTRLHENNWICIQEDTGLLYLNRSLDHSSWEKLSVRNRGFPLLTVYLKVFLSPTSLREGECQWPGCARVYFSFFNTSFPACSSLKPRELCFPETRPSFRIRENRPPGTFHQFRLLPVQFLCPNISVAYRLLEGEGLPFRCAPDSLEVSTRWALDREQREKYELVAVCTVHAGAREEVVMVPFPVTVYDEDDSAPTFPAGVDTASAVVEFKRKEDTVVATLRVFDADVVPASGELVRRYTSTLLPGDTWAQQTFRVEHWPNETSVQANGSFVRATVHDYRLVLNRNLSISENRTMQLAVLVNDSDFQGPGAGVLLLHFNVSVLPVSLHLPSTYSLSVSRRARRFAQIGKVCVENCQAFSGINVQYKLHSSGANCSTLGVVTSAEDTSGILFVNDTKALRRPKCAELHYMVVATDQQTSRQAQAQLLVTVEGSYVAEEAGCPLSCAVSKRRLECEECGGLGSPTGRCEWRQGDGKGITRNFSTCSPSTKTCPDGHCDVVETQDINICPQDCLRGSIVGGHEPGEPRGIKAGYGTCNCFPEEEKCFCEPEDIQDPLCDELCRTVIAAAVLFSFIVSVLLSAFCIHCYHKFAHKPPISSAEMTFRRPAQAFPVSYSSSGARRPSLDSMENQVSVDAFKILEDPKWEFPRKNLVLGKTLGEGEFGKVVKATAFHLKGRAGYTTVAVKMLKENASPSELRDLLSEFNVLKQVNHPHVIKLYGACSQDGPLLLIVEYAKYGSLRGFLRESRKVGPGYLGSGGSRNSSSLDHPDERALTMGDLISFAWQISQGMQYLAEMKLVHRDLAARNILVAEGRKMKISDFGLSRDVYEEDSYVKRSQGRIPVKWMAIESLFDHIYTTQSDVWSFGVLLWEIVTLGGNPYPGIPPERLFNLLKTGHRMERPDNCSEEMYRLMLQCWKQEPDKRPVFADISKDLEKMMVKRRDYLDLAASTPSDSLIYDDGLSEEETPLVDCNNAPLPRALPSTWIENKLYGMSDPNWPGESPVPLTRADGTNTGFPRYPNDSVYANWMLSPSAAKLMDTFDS
Outline: (§2)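 Mobility shift kinase assay. Compounds were diluted in DMSO and then in kinase buffer, and tested in duplicate wells with enzyme and peptide substrate. Incubation was 1 h at 28 °C before stop buffer was added.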

[6] = target: Receptor-type tyrosine-protein kinase FLT3 (Homo sapiens) (UniProt P36888); assay: Inhibition of FLT3 (unknown origin) at 10 uM after 1 hr by mobility shift assay; outline: as §2
Receptor-type tyrosine-protein kinase FLT3 (Homo sapiens), sequence (P36888 whole entry): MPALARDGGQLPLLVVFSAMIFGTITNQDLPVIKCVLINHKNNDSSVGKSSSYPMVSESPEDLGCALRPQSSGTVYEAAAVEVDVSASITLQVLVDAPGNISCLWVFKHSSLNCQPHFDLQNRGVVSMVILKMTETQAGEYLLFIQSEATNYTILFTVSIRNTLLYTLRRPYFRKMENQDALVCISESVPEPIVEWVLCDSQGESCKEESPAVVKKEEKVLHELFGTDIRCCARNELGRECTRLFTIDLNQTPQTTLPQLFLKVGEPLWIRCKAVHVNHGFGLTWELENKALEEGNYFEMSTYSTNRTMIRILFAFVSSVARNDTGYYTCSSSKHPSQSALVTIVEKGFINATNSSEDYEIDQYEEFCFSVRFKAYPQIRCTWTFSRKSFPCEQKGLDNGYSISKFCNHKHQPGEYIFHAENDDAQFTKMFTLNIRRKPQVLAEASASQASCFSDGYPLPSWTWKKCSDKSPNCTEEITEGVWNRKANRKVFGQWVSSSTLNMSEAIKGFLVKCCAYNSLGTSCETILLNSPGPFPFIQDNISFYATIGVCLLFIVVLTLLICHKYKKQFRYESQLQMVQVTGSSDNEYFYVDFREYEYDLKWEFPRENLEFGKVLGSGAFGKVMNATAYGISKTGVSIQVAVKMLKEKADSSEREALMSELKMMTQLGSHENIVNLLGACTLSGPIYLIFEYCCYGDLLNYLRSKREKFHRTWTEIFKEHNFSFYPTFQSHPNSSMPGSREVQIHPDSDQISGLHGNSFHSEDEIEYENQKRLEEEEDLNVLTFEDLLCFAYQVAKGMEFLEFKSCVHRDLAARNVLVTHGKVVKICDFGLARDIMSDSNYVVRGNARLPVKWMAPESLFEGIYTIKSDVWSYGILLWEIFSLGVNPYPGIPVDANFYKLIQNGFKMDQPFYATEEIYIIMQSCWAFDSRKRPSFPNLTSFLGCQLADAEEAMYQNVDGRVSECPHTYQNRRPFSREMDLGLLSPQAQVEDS

[7] = target: Mast/stem cell growth factor receptor Kit (Homo sapiens) (UniProt P10721); assay: Inhibition of c-KIT (unknown origin) at 10 uM after 1 hr by mobility shift assay; outline: as §2
Mast/stem cell growth factor receptor Kit (Homo sapiens), sequence (P10721 whole entry): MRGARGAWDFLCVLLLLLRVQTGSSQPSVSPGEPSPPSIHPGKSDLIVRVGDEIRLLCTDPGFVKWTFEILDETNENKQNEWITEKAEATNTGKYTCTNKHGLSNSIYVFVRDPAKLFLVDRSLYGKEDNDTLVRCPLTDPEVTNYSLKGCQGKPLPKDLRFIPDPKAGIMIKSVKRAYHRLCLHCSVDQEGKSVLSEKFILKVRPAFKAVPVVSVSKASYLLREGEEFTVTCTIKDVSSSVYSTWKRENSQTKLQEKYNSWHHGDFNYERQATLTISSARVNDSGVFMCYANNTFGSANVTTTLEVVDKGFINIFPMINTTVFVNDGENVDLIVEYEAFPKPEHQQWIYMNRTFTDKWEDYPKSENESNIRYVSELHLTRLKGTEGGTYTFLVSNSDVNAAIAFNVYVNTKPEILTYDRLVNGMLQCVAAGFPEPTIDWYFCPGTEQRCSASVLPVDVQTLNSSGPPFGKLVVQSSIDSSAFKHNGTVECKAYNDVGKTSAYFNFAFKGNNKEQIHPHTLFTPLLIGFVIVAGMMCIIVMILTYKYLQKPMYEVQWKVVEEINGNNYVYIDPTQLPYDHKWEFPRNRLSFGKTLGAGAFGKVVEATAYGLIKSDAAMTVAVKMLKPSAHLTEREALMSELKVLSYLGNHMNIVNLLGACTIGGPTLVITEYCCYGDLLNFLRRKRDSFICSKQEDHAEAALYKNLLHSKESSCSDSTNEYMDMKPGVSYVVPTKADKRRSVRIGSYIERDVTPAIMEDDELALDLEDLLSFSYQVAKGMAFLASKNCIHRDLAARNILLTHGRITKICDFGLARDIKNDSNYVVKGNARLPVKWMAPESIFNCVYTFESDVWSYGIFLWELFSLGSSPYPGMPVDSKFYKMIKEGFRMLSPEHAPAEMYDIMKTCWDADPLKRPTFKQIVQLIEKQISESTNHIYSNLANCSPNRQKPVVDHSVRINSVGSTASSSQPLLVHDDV

HT-29 [8] = assay: Induction of apoptosis in human HT-29 cells assessed as late apoptotic cells at 5 uM after 48 hrs by annexin V/propidium iodide staining based flow cytometric analysis (reference value: 2.49 %); type: functional
HT-29 [9] = assay: Induction of apoptosis in human HT-29 cells assessed as viable cells 2 uM after 48 hrs by annexin V/propidium iodide staining based flow cytometric analysis (reference value: 92.1 %); type: functional
HT-29 [10] = assay: Induction of apoptosis in human HT-29 cells assessed as early apoptotic cells at 2 uM after 48 hrs by annexin V/propidium iodide staining based flow cytometric analysis (reference value: 1.72 %); type: functional
HT-29 [11] = assay: Induction of apoptosis in human HT-29 cells after 48 hrs by annexin V/propidium iodide staining based flow cytometric analysis; type: functional, cell-based
HT-29 [12] = assay: Induction of apoptosis in human HT-29 cells assessed as early apoptotic cells at 1 uM after 48 hrs by annexin V/propidium iodide staining based flow cytometric analysis (reference value: 1.72 %); type: functional
HT-29 [13] = assay: Induction of apoptosis in human HT-29 cells assessed as viable cells at 1 uM after 48 hrs by annexin V/propidium iodide staining based flow cytometric analysis (reference value: 92.1 %); type: functional; conditions: HT-29, 48 h, read-out: Activity
HT-29 [14] = assay: Induction of apoptosis in human HT-29 cells assessed as necrotic cells at 1 uM after 48 hrs by annexin V/propidium iodide staining based flow cytometric analysis (reference value: 3.66 %); type: functional
HT-29 [15] = assay: Induction of apoptosis in human HT-29 cells assessed as necrotic cells at 2 uM after 48 hrs by annexin V/propidium iodide staining based flow cytometric analysis (reference value: 3.66 %); type: functional
HT-29 [16] = assay: Induction of apoptosis in human HT-29 cells assessed as late apoptotic cells at 2 uM after 48 hrs by annexin V/propidium iodide staining based flow cytometric analysis (reference value: 2.49 %); type: functional
HT-29 [17] = assay: Induction of apoptosis in human HT-29 cells assessed as late apoptotic cells at 1 uM after 48 hrs by annexin V/propidium iodide staining based flow cytometric analysis (reference value: 2.49 %); type: functional
HT-29 [18] = assay: Induction of apoptosis in human HT-29 cells assessed as necrotic cells at 5 uM after 48 hrs by annexin V/propidium iodide staining based flow cytometric analysis (reference value: 3.66 %); type: functional
HT-29 [19] = assay: Induction of apoptosis in human HT-29 cells assessed as early apoptotic cells at 5 uM after 48 hrs by annexin V/propidium iodide staining based flow cytometric analysis (reference value: 1.72 %); type: functional
HT-29 [20] = assay: Induction of apoptosis in human HT-29 cells assessed as viable cells 5 uM after 48 hrs by annexin V/propidium iodide staining based flow cytometric analysis (reference value: 92.1 %); type: functional

SMILES	IC50 (HT-29 [1])	IC50 (MDA-MB-231)	inhibition [4]	inhibition [5]	inhibition [6]	inhibition [7]	IC50 [2]	IC50 [3]	other results
O=C(Nc1ccc(Oc2ccnc(-c3nncn3CCCN3CCOCC3)c2)c(F)c1)Nc1ccccc1C(F)(F)F	15.7 µM	–	–	–	–	–	–	–	–
CN(C)CCCn1cnnc1-c1cc(Oc2ccc(NC(=O)Nc3ccccc3C(F)(F)F)cc2F)ccn1	3.13 µM	40.5 µM	1.7%	–	–	–	10.9 µM	28.6 µM	–
O=C(Nc1ccc(Oc2ccnc(-c3nncn3CCCN3CCOCC3)c2)c(F)c1)Nc1ccc(Cl)cc1Cl	3.56 µM	> 50 µM	–	45.6%	22%	43.5%	–	–	–
O=C(Nc1ccc(Oc2ccnc(-c3nncn3C3CC3)c2)c(F)c1)Nc1ccc(Cl)c(C(F)(F)F)c1	10.9 µM	> 50 µM	–	–	–	–	> 50 µM	–	–
Cn1ncnc1-c1cc(Oc2ccc(NC(=O)Nc3ccc(Cl)c(C(F)(F)F)c3)cc2F)ccn1	12.4 µM	> 50 µM	–	–	–	–	> 50 µM	> 50 µM	–
Cn1cnnc1-c1cc(Oc2ccc(NC(=O)Nc3ccc(Cl)c(C(F)(F)F)c3)cc2F)ccn1	2.57 µM	5.32 µM	–	–	–	–	2.31 µM	9.85 µM	–
Cn1ncnc1-c1cc(Oc2ccc(NC(=O)Nc3cccc(C(F)(F)F)c3)cc2F)ccn1	> 50 µM	9.68 µM	–	–	–	–	11.6 µM	22.4 µM	–
CCN(CC)CCn1cnnc1-c1cc(Oc2ccc(NC(=O)Nc3cccc(C(F)(F)F)c3)cc2F)ccn1	0.63 µM	0.72 µM	11.5%	72.1%	61%	66.5%	9.87 µM	6.92 µM	–
CCN(CC)CCn1cnnc1-c1cc(Oc2ccc(NC(=O)Nc3ccc(Cl)cc3Cl)cc2F)ccn1	3.59 µM	1.79 µM	–	–	–	–	5.38 µM	4.28 µM	–
CCN(CC)CCn1cnnc1-c1cc(Oc2ccc(NC(=O)Nc3ccccc3C(F)(F)F)cc2F)ccn1	3.41 µM	11.6 µM	–	–	–	–	> 50 µM	23.5 µM	–
CNC(=O)c1cc(Oc2ccc(NC(=O)Nc3ccc(Cl)c(C(F)(F)F)c3)cc2)ccn1 [SORAFENIB]	3.37 µM	3.08 µM	–	97%	98.5%	95.6%	2.25 µM	8.42 µM	–
CN(C)CCCn1cnnc1-c1cc(Oc2ccc(NC(=O)Nc3cccc(C(F)(F)F)c3)cc2F)ccn1	0.98 µM	13.3 µM	62.8%	85.6%	69.2%	69.9%	1.79 µM	11.6 µM	–
O=C(Nc1ccc(Oc2ccnc(-c3nncn3CCCN3CCOCC3)c2)c(F)c1)Nc1ccc(F)c(Cl)c1	16.2 µM	> 50 µM	–	–	–	–	16.2 µM	–	–
O=C(Nc1ccc(Oc2ccnc(-c3nncn3CCCN3CCOCC3)c2)c(F)c1)Nc1ccc(Cl)c(C(F)(F)F)c1	2.86 µM	8.28 µM	0%	42.3%	38.5%	56.7%	3.23 µM	9.65 µM	–
CN(C)CCn1cnnc1-c1cc(Oc2ccc(NC(=O)Nc3ccccc3C(F)(F)F)cc2F)ccn1	5.86 µM	> 50 µM	2.2%	43%	17.6%	22.7%	> 50 µM	> 50 µM	–
CCN(CC)CCn1cnnc1-c1cc(Oc2ccc(NC(=O)Nc3ccc(Cl)c(C(F)(F)F)c3)cc2F)ccn1	0.9 µM	1.54 µM	10%	84.4%	84.9%	79.9%	0.85 µM	6.73 µM	Activity (HT-29 [8]): 37.5%; Activity (HT-29 [9]): 66.4%; Activity (HT-29 [10]): 14.4%; Activity (HT-29 [11]): Dose-dependent effect; Activity (HT-29 [12]): 3.92%; viability at 1 µM (HT-29 [13]): 80.3%; Activity (HT-29 [14]): 7.44%; Activity (HT-29 [15]): 6.03%; Activity (HT-29 [16]): 13.2%; Activity (HT-29 [17]): 8.34%; Activity (HT-29 [18]): 8.59%; Activity (HT-29 [19]): 10.6%; Activity (HT-29 [20]): 43.3%
Cn1cnnc1-c1cc(Oc2ccc(NC(=O)Nc3cccc(C(F)(F)F)c3)cc2F)ccn1	3.02 µM	6.47 µM	–	–	–	–	1.27 µM	12.6 µM	–

Continued, in another order:

IC50 (HT-29 [1])	IC50 (MDA-MB-231)	inhibition [4]	inhibition [5]	inhibition [6]	inhibition [7]	SMILES	IC50 [2]	IC50 [3]	other results
0.88 µM	1.07 µM	0%	74.1%	66.3%	70.4%	CN(C)CCn1cnnc1-c1cc(Oc2ccc(NC(=O)Nc3ccc(Cl)c(C(F)(F)F)c3)cc2F)ccn1	1.15 µM	3.76 µM	–
0.68 µM	7.49 µM	11.3%	–	–	–	CN(C)CCCn1cnnc1-c1cc(Oc2ccc(NC(=O)Nc3ccc(Cl)cc3Cl)cc2F)ccn1	3.68 µM	3.26 µM	–
1.24 µM	41.3 µM	0%	7.1%	39%	27.7%	CCN(CC)CCn1cnnc1-c1cc(Oc2ccc(NC(=O)Nc3ccc(F)c(F)c3)cc2F)ccn1	14.8 µM	> 50 µM	–
0.89 µM	14.2 µM	35%	45.5%	72.1%	71%	CN(C)CCCn1cnnc1-c1cc(Oc2ccc(NC(=O)Nc3ccc(F)c(Cl)c3)cc2F)ccn1	1.27 µM	5.37 µM	–
0.5 µM	34 µM	2.7%	1.9%	59.6%	40.4%	CCN(CC)CCn1cnnc1-c1cc(Oc2ccc(NC(=O)Nc3ccc(F)c(Cl)c3)cc2F)ccn1	7.39 µM	28.7 µM	–
1.21 µM	25.2 µM	20.3%	30.9%	44.3%	63.1%	CN(C)CCCn1cnnc1-c1cc(Oc2ccc(NC(=O)Nc3ccc(F)c(F)c3)cc2F)ccn1	1.08 µM	15.3 µM	–
0.72 µM	8.32 µM	26.9%	63.3%	52.2%	74%	CN(C)CCn1cnnc1-c1cc(Oc2ccc(NC(=O)Nc3ccc(F)c(Cl)c3)cc2F)ccn1	1.58 µM	7.58 µM	–
3.62 µM	> 50 µM	–	17.6%	13.5%	3.9%	CN(C)CCn1cnnc1-c1cc(Oc2ccc(NC(=O)Nc3ccc(F)c(F)c3)cc2F)ccn1	9.05 µM	> 50 µM	–
1.47 µM	16.4 µM	2.7%	77.7%	42.2%	60.5%	CN(C)CCn1cnnc1-c1cc(Oc2ccc(NC(=O)Nc3cccc(C(F)(F)F)c3)cc2F)ccn1	2.15 µM	11.2 µM	–
1.89 µM	7.96 µM	6%	–	–	–	CN(C)CCn1cnnc1-c1cc(Oc2ccc(NC(=O)Nc3ccc(Cl)cc3Cl)cc2F)ccn1	4.35 µM	10.4 µM	–
1.4 µM	7.88 µM	10.9%	79.3%	86.9%	69.9%	CN(C)CCCn1cnnc1-c1cc(Oc2ccc(NC(=O)Nc3ccc(Cl)c(C(F)(F)F)c3)cc2F)ccn1	1.68 µM	7.91 µM	–
